Hits are enriched below; roughly 1.6% of the tested compounds scored in any of these assays.
Platelet DG rel: modulates dense granule release in human platelets. human platelet-rich plasma, SFLLRN dense granule ATP release, luminescence. inhibition, %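 (compounds screened at 7.5 µM in platelet-rich plasma)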. 300,000 compounds, 0.22% hits. AID 1663;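 active = mean replicate score, as percent of positive control, at or above 50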
TRAIL sens C8: caspase-8 TRAIL sensitization | NB7+C8 cells + TRAIL, ATPlite viability luminescence | inhibition (viability loss, TRAIL sensitization), % at 10 µM | 360,000 compounds, 1% hits;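 active = compounds causing at least 50% loss of cell viability in the single-dose screen, relative to plate controls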
FLuc stim CS: affects firefly luciferase, flagging false hits in luciferase stimulation screens; P08659; ATPlite luciferase biochemical, luminescence, 10 min; 0 = ATP-free wells, 1 = DMSO control; activation factor at 10 µM; 200,000 tested, under 10 active; AID 1027;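 active = luciferase activation factor, scaled between plate controls, of at least 2 with compound at 10 µM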
Target sequence (P08659 whole entry, looked up): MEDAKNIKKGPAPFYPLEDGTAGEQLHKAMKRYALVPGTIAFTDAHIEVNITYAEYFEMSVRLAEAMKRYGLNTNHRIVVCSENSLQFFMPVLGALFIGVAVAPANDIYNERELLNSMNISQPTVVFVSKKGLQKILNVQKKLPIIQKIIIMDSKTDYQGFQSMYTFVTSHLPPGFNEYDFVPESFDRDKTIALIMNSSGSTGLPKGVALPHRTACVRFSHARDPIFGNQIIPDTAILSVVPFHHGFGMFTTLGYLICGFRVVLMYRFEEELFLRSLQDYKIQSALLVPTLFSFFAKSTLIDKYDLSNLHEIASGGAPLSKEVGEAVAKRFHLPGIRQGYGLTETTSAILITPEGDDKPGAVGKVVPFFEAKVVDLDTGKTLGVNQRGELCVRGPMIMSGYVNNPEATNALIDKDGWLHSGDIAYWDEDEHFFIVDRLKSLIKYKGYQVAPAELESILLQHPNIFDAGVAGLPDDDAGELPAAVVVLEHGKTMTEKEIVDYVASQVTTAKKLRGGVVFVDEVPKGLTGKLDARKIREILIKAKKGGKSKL
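Material: Luciferase/luciferin reagent mix; Doses: test compounds dosed from 2 mM stocks in 100% DMSO; Schedule: 10 min incubation after luciferase reagent addition, room temperature; Measured by: luminescence from luciferase reaction; Read-out: luminescence gain marking luciferase activators.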
PPC-1+TRAIL kill: compounds killing PPC-1 cancer cells with TRAIL present (potentiator screen, no TRAIL-free arm); PPC-1 cells + TRAIL, ATPLite viability luminescence; cell killing (% activity), % at 4 µM or 5 µM; 220,000 compounds, 0.41% hits; AID 1443;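 active = cell killing above 50% in the first pass at 4 µM, then a duplicate retest at 5 µM averaging 50% or more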
FLuc inhib CS: Photinus pyralis luciferase inhibition counter-screen; P08659; inhibition, % at 10 µM; ATPLite firefly luciferase biochemical luminescence, 10 min; 200,000 compounds, 1.5% hits;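 active = inhibition above about 50% when tested at 10 µM, limit read from the data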
Large screens that a line does not name were inactive.

COc1cccc(-c2noc(-c3cccs3)n2)c1	FLuc inhib CS 50.2
CC(=O)Oc1ccccc1C(=O)C=Cc1cccc([N+](=O)[O-])c1	TRAIL sens C8 65 (no result: Platelet DG rel, FLuc stim CS, PPC-1+TRAIL kill, FLuc inhib CS)
COc1ccc(-c2nc3ccccc3c(=O)[nH]2)cc1	TRAIL sens C8 66 (no result: FLuc stim CS, PPC-1+TRAIL kill, FLuc inhib CS)
Cc1cccc(C(=O)N2CCCCCC2)c1	none
CC(C)(C)c1ccc(C2CC2C(=O)N/N=C\c2ccc[nH]2)cc1 (stereo not drawn)	TRAIL sens C8 64.9
COc1ccc(C(=O)O/N=C(\N)c2ccccc2)cc1OC	none (no result: FLuc stim CS, PPC-1+TRAIL kill, FLuc inhib CS)
Fc1ccc(-c2nc(-c3cccs3)no2)cc1	none (no result: FLuc stim CS, FLuc inhib CS)
CCc1ncc(C(O)c2ccc(Cl)cc2)n1Cc1ccccc1 (stereo not drawn)	none (no result: Platelet DG rel, FLuc stim CS, PPC-1+TRAIL kill, FLuc inhib CS)
COn1c(SCc2ccc(C)cc2C)nc2ccccc2c1=O	TRAIL sens C8 57.5
CN(C(=O)/C=C/c1cnc2ccccc2c1)C1CCCCC1	FLuc inhib CS 62
CN(C(=O)CN1CCN(c2cc(-c3ccc(-c4ccccc4)cc3)ncn2)CC1)c1ccccc1	none (no result: Platelet DG rel, FLuc stim CS, PPC-1+TRAIL kill, FLuc inhib CS)
Cn1ccc2c(N3CCCCC3)cc3c(c21)C1CCC3C1 (stereo not drawn)	none (no result: Platelet DG rel, FLuc stim CS, PPC-1+TRAIL kill, FLuc inhib CS)
Oc1c(/C=N/c2ccccn2)sc2ccccc12	Platelet DG rel 85.9 (no result: FLuc stim CS, FLuc inhib CS)
Cc1ccc(C(=O)Nc2ccc(CC(=O)O)cc2)o1	none
Oc1c(C=Nc2cccnc2)sc2ccccc12	FLuc inhib CS 69.9
O=C(N/N=C1\CCc2ccccc21)c1ccccc1O	TRAIL sens C8 62.7, PPC-1+TRAIL kill 53.7, FLuc inhib CS 89.5
COc1ccccc1-c1csc(C(O)c2ccc(F)c(F)c2)n1 (stereo not drawn)	none (no result: Platelet DG rel, FLuc stim CS, PPC-1+TRAIL kill, FLuc inhib CS)
CN=c1scc(-c2ccc(Br)cc2)n1C	none
C/C=C(/C)C(=O)OC1CC(C)(C)C[C@H]2C3=CC[C@@H]4[C@@]5(C)CCC(O[C@@H]6O[C@@H](C(=O)O)[C@@H](O)C(O[C@@H]7OC[C@H](O)[C@@H](O)[C@@H]7O[C@@H]7OC(CO)C(O)[C@@H](O)[C@@H]7O)C6O[C@@H]6OC(CO)C(O)C(O)C6O)[C@@](C)(CO)[C@@H]5CC[C@]4(C)[C@]3(C)CC(O)[C@@]12CO (stereo partly drawn)	none (no result: Platelet DG rel, FLuc stim CS, PPC-1+TRAIL kill, FLuc inhib CS)
COc1ccc(Nc2nc(-c3ccccc3)nc3ccccc23)cc1S(=O)(=O)N1CCOCC1	TRAIL sens C8 48.0 (no result: FLuc stim CS, FLuc inhib CS)
CC(=O)Oc1ccc(/C=C/c2nc3ccccc3c(=O)o2)cc1	Platelet DG rel 83.0, TRAIL sens C8 76.4 (no result: FLuc stim CS, PPC-1+TRAIL kill, FLuc inhib CS)
COc1ccc(NC(=O)c2cc(C)nc3ccccc23)cc1S(=O)(=O)N1CCOCC1	none (no result: Platelet DG rel, FLuc stim CS, PPC-1+TRAIL kill, FLuc inhib CS)
Cc1ccc(Nc2nc(CSc3nnc(-c4ccncc4)n3C)cs2)cc1	TRAIL sens C8 76, PPC-1+TRAIL kill 72, FLuc inhib CS 90
Cc1ccc(NC(=O)c2sc3nc(CCl)[nH]c(=O)c3c2C)c(C)c1	TRAIL sens C8 54.5 (no result: Platelet DG rel)
COc1ccc(/C=C/C(=O)N(C)C2CCCCC2)cc1Br	none
Cc1ccccc1C(=O)NC(=S)Nc1ccccc1C(F)(F)F	FLuc inhib CS 70.6
NC(c1ccc(F)c(F)c1)c1nc(-c2cc(F)cc(F)c2)cs1 (stereo not drawn)	none (no result: Platelet DG rel, FLuc stim CS, PPC-1+TRAIL kill, FLuc inhib CS)
O=C(Cn1ncc2ccccc2c1=O)Nc1cccc(C(F)(F)F)c1	none (no result: Platelet DG rel, FLuc stim CS, PPC-1+TRAIL kill, FLuc inhib CS)
COc1ccc2[nH]cc(C(=O)CN3CC(C)CC(C)C3)c2c1 (stereo not drawn)	none (no result: FLuc stim CS, PPC-1+TRAIL kill, FLuc inhib CS)
Cn1cc(CN2CCC(C(=O)NC(c3ccc(F)cc3)c3ccc4ccccc4n3)CC2)c2ccccc21 (stereo not drawn)	none (no result: Platelet DG rel, FLuc stim CS, PPC-1+TRAIL kill, FLuc inhib CS)
Cc1cc(C)nc(N/N=C/c2sccc2C)n1	none
COc1ccc2[nH]cc(C(=O)CCl)c2c1	TRAIL sens C8 75 (no result: FLuc stim CS, FLuc inhib CS)
O=S1(=O)CC(N2CC=CC2)CN1Cc1ccccc1 (stereo not drawn)	none (no result: Platelet DG rel, FLuc stim CS, PPC-1+TRAIL kill, FLuc inhib CS)
COc1cc2nc(SCc3ccc(F)cc3)n(Cc3cccs3)c(=N)c2cc1OC	none
